Bioassay records as filed in PubChem BioAssay.
Fh CTSL1 inh: Fasciola hepatica cathepsin L1 inhibitors, primary screen, counter-screen for PFM18AAP inhibitor project, biochemical, QFRET, fluorogenic peptide substrate; 0.49% of 300,000 active; AID 1906, 2009; recombinant F. hepatica cathepsin L1, Z-Leu-Arg-MCA fluorescence; inhibition, % at 5.96 µM;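 active = inhibition above the mean of all tested compounds plus 3 SD, set per screening campaign, cut at about 17% in these data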
UCH37 DUB inh: inhibitors of human UCH37 deubiquitinase, primary screen, biochemical, Ub-AMC cleavage, fluorescence. Ubiquitin carboxyl-terminal hydrolase isozyme L5 (Homo sapiens), Q9Y5K5. purified proteasome/UCH37. inhibition, % (concentration not given with the values). 0.33% of 330,000 active. AID 588478, 2011;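 active = mean inhibition over replicate wells above about 20%, limit read from the data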
Target sequence (Q9Y5K5 whole entry, looked up): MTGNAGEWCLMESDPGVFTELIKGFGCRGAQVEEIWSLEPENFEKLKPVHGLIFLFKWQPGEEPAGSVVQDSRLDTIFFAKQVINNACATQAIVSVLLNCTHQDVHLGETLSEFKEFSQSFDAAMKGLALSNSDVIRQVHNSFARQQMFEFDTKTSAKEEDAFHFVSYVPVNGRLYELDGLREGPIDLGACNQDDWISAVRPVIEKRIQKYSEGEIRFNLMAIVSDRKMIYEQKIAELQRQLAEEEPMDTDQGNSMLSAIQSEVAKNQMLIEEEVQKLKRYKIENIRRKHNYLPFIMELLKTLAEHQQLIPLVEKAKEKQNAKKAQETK
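Signal – fluorescence, ex 355 nm, em 460 nm · System – Proteasome-bound UCH37 · Input – 0.15 nM proteasome as dispensed · Timing – 30 min preincubation with enzyme, 25 min cleavage at room temperature · Read-out basis – percent inhibition of cleavage signal versus uninhibited and no-proteasome wells · Medium – Tris-HCl pH 7.4 with ATP-MgCl2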
Neddyl block: inhibitors of cullin neddylation, primary screen, biochemical, TR-FRET, uHTS, NAE and Ubc12. AID 651699, 2012. NEDD8-conjugating enzyme Ubc12 (Homo sapiens) + NEDD8-activating enzyme E1 regulatory …. inhibition, % at 25 µM. 0.58% of 360,000 active; in the data active = inhibition above about 36%
SUMO HTRF inh: inhibitors of in vitro SUMOylation cascade, primary screen, biochemical, HTRF, uHTS; HTRF SUMOylation assay, SAE1/SAE2 + UBC9; 0.36% of 290,000 active; inhibition, % at 35 µM; SUMO-conjugating enzyme UBC9 (Homo sapiens), P63279; in the data active = inhibition above about 50%, passing the limit was not always enough
Target sequence (P63279 whole entry, looked up): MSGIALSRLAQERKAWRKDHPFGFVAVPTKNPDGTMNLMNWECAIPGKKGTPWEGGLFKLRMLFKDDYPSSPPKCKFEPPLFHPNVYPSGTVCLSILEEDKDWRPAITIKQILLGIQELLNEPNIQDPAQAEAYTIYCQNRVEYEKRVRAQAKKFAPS
Neddyl conf: blockade of NEDD8 conjugation to cullin – biochemical, TR-FRET, single concentration, confirmation. shares compounds with Neddyl block. TR-FRET cullin neddylation biochemical assay. calls only at 25 µM. 13% of 1,800 active. AID 652217, 2013; in the data active = inhibition above about 40%;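 note: neddylation substrate is the cullin 1 ring ligase complex with SKP2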
Large screens that a line does not name were inactive (follow-up assays come after a bar, where shown). Most compounds without a hit are left out; they make up all but 1.4% or so of the library.

Cn1c(SCC(=O)NN=Cc2ccc(O)c(O)c2)nc2ccccc21	none (no result: Fh CTSL1 inh, Neddyl block, SUMO HTRF inh)
CCN(CC)CCNC(=O)c1nn(-c2ccc(C)cc2)c(=O)c2c1c1ccccc1n2C	Neddyl block 43 | Neddyl conf inactive
CC1CC(=O)C2=C(C1)Nc1ccccc1N=C2 (stereo not given)	none
Cc1ccnc(N/C=C(/NC(=O)c2ccccc2)C(=O)NN=Cc2ccc(F)cc2)n1	none (no result: Fh CTSL1 inh, Neddyl block, SUMO HTRF inh)
Cc1cc(=O)oc2cc(OCC(=O)N3CCOCC3)c(Cl)cc12	none (not shown: Fh CTSL1 inh, Neddyl block, SUMO HTRF inh)
Cn1nc(C(F)(F)F)c(-c2cccc(C(F)(F)F)c2)c1NC(=O)c1ccco1	Neddyl block 42.7 | Neddyl conf inactive
CN(C)C(=O)CSc1ncccc1-c1nc2ccccc2[nH]1	none
Nn1cnnc1NN=Cc1ccc(F)cc1	none (no result: Fh CTSL1 inh, Neddyl block, SUMO HTRF inh)
NC(=O)CCC(=O)N1CCCC(C(=O)c2ccc3c4c(cccc24)CC3)C1 (stereo not given)	Neddyl block 44 | Neddyl conf inactive
NC(=O)CCn1c(C(=O)c2ccc(Cl)cc2)c2ccccc2[n+]1[O-]	UCH37 DUB inh 28
O=C(c1ccccc1)N(CCO)Cc1cc2cc3c(cc2[nH]c1=O)OCCO3	Neddyl block 42 | Neddyl conf inactive
CC(=NNc1nc(C)cc(=O)[nH]1)C1CC1	none (no result: Fh CTSL1 inh, Neddyl block, SUMO HTRF inh)
COc1cc2c(cc1O)C(Cc1ccc(O)cc1)[N+](C)([O-])CC2 (stereo not given)	none
O=c1oc2ccccc2cc1-c1nnc(NCc2ccco2)s1	Neddyl block 50, SUMO HTRF inh inconclusive | Neddyl conf inactive
O=C1C=C(c2ccccc2)C[C@H](c2cccs2)[C@H]1n1nnc([N+](=O)[O-])n1	Fh CTSL1 inh 33
CC(=NNC(=O)CCC(=O)Nc1ccccc1)c1cccs1	none (no result: Fh CTSL1 inh, Neddyl block, SUMO HTRF inh)
Cc1ccccc1C(=O)Nc1ccc(C(=O)NN=Cc2ccncc2)cc1	none (no result: Fh CTSL1 inh, Neddyl block, SUMO HTRF inh)
CC(C)NC(=O)c1cc2c(=O)n3ccccc3nc2s1	none
CC(/C=C/c1ccccc1)=NNC(=O)CNC(=O)c1ccc2c(c1)OCO2	none (no result: Fh CTSL1 inh, Neddyl block, SUMO HTRF inh)
COc1ccc(C(=O)NCC(=O)NN=Cc2c(C)[nH]c3ccccc23)cc1	none (no result: Fh CTSL1 inh, Neddyl block, SUMO HTRF inh)
c1coc(CNc2nc(N3CCCCC3)nc3ccccc23)c1	Neddyl block 38 | Neddyl conf inactive
COc1ccc(NC(=O)CCC(=O)NN=Cc2cccnc2)cc1	none (no result: Fh CTSL1 inh, Neddyl block, SUMO HTRF inh)
COc1cc(/C=N\NC(=O)c2ccc(-c3ccccc3)cc2)cc(Br)c1O	Neddyl block 45 (no result: UCH37 DUB inh) | Neddyl conf inactive
COc1ccc(C(=O)NN=Cc2cc(Br)ccc2O)cc1OC	none (no result: Fh CTSL1 inh, Neddyl block, SUMO HTRF inh)
c1nc2sc3c(c2c2nnnn12)CCC3	Neddyl block 41.0 | Neddyl conf inactive
CN1CCc2c1nc1ccccc1c2NC(=O)CN1CCCC1	Neddyl block 41 | Neddyl conf inactive
COc1cccc(/C=C/C(=O)OCC(=O)c2ccc[nH]2)c1	Neddyl block 40.2 (no result: Fh CTSL1 inh, UCH37 DUB inh, SUMO HTRF inh) | Neddyl conf inactive
CCOC(=O)c1ccc(-c2ccc(/C=N/NC(=O)CN(c3ccccc3Cl)S(C)(=O)=O)o2)cc1	Neddyl block 50.6 (no result: UCH37 DUB inh) | Neddyl conf inactive
COc1ccc2ccc(=O)oc2c1CC(=O)C(C)C	Neddyl block 44 (no result: Fh CTSL1 inh, SUMO HTRF inh) | Neddyl conf inactive
CCOc1cc(/C=N/NC(=O)c2cc(C)n(-c3ccc(F)cc3)c2C)ccc1O	Neddyl block 40 (no result: UCH37 DUB inh) | Neddyl conf inactive
Oc1ccccc1N=N/C(=N/Nc1ccccc1O)c1ccccc1	none (no result: SUMO HTRF inh)
COc1ccccc1NS(=O)(=O)c1cccc(C(=O)NN=C(C)c2ccc3c(c2)OCCO3)c1	none (no result: Fh CTSL1 inh, Neddyl block, SUMO HTRF inh)
O=C1O[C@@H](c2ccc(O)cc2)Cc2cccc(O)c21	Neddyl block 39 (not shown: Fh CTSL1 inh, SUMO HTRF inh)
O=C(/C=C/c1cccc(F)c1)OCC(=O)c1ccc[nH]1	none (no result: Fh CTSL1 inh, SUMO HTRF inh)
COC(=O)C1=C(C)N(c2ccc(OC)c(OC)c2)C(=O)C1	Fh CTSL1 inh 20
OC1CCCN(Cc2c3ccccc3cc3ccccc23)C1 (stereo not given)	Neddyl block 50 | Neddyl conf active
ON=Cc1ccccc1Oc1ccc(Cl)cc1	none (no result: Fh CTSL1 inh, Neddyl block, SUMO HTRF inh)
CC(=NN1CCN(c2ccccc2)CC1)c1ccccc1O	none (no result: Fh CTSL1 inh, Neddyl block, SUMO HTRF inh)
